# The list is not random: actives were taken first. Their share in the collection is about 3.5%.
# MrgX1 antagonist: human MrgX1 receptor antagonism, primary screen; Q96LB2; MRGX1-HEK293 calcium flux, Fluo-4, BAM8-22 antagonism; stronger effect = lower value; B-score at 10 µM; actives 1.3% (n = 310,000);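 active = calcium-response B-score plate-corrected more than 3 library SD below zero, starting fluorescence within 5 deviations, no agonist response on first addition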;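 note: peak minus trough fluorescence over baseline after final BAM8-22 challenge near maximal dose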
# Target sequence (Q96LB2 whole entry, looked up): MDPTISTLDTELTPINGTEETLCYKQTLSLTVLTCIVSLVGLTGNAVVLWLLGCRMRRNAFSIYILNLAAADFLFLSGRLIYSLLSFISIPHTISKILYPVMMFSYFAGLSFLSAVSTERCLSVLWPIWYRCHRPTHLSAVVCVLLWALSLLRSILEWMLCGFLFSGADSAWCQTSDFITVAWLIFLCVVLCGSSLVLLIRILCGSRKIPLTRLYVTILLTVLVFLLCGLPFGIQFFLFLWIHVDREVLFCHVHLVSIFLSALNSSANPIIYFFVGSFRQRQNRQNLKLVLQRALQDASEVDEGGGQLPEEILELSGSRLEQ
# MrgX1 agonist: human MrgX1 receptor agonism, primary screen | MrgX1-HEK293 cells, Fluo-4 calcium fluorescence, agonist mode; stronger effect = higher value | B-score at 10 µM | AID 588627 | actives 0.44% (n = 310,000) | Q96LB2;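 active = calcium response B-score plate-corrected fluorescence ratio at least 3 library SD, with starting fluorescence B-score inside 5 SD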
#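 Material – MrgX1-expressing HEK293 cells · Input – 15,000 cells seeded per well · Dosing – compound as first of three additions · Times – overnight seeding, then 1 h dark dye loading · Measured by – kinetic Fluo-4 NW fluorescence of intracellular calcium · Read-out – B-scored fluorescence response ratio · Benchmarks – positive and negative control wells on each plate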
# RGS4 act: RGS4 potentiation or activation; actives 0.92% (n = 310,000); HEK293 M3R/inducible RGS4, carbachol calcium flux Fluo4; stronger effect = lower value; B-score at 10 µM;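 active = B-score of the integrated calcium signal more than 4 SD below the library mean, with starting fluorescence not abnormally high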;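 note: negative B-score means reduced calcium response which marks RGS4 activation or potentiation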
#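 System: HEK293 FlpIn-TREx cells, stable M3R, doxycycline-inducible RGS4. Timing: overnight RGS4 induction, 30 min dye load 37 °C, 20 min compound RT. Also added: carbachol, ECmax concentration. Measured by: Fluo4 fluorescence kinetic imaging of calcium. Evaluation: integrated calcium ratio converted to B score.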
# MrgX1 allo act: human MrgX1 positive allosteric modulation, primary screen; Q96LB2; MrgX1-HEK293, Fluo-4 calcium flux, FDSS; stronger effect = higher value; B-score at 10 µM; actives 0.63% (n = 310,000);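 active = plate-corrected calcium response at least 3 library SD above typical, normal starting fluorescence, not activating the receptor alone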;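 note: compound read alongside a low EC10 to EC30 dose of BAM8-22 agonist; peak minus trough fluorescence over baseline measured at the second addition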
# RGS4 inh: human RGS4 inhibition | P49798 | HEK293 M3R/RGS4 inducible, Fluo-4 calcium flux; stronger effect = higher value; triggered by carbachol at its EC20 | B-score at 10 µM | actives 0.45% (n = 310,000) | AID 463165;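 active = B-score, a plate-corrected calcium signal, over three deviations above library mean, with baseline fluorescence within five deviations of library mean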;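 note: RGS4 expression induced by doxycycline in cells with stable M3 receptor; B-score is computed from the integrated fluorescence ratio over baseline after carbachol; higher B-score means a larger calcium signal and so more RGS4 inhibition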
# Target sequence (P49798 whole entry, looked up): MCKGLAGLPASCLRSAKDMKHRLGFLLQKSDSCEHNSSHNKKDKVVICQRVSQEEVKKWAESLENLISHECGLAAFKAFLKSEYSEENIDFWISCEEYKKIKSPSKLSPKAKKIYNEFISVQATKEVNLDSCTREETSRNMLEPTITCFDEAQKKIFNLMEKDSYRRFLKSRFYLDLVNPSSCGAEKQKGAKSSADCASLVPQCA
# RGS4 block valid: validation of RGS4 inhibitors. HEK293 M3R/RGS4, carbachol calcium Fluo-4 fluorescence; carbachol added at its EC20; 0 = buffer wells, 100 = carbachol control. actives 65% (n = 1,700). AID 492999. calcium response, % at 10 µM. shares compounds with RGS4 inh;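 active = duplicate-averaged calcium response above the buffer-only control mean plus 5 SD of those controls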;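 note: integrated fluorescence ratio F max minus min over baseline F0; higher response in RGS4-induced cells means RGS4 inhibition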
# M3R Ca ctr: non-induced cell nonspecific activity of RGS4 inhibitors; activity (percent), % at 10 µM; actives 20% (n = 1,900); AID 493000; shares compounds with RGS4 inh; HEK293 M3R non-induced, carbachol calcium Fluo-4; submaximal (EC20) carbachol stimulus; buffer wells 0%, carbachol control wells 100%; call rule not given here;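 note: RGS4 induction absent so cells express M3R without RGS4; higher means more calcium signal and flags a non-specific hit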
# M3R basal Ca ctr: second RGS4 inhibitor counter-screen in uninduced cells lacking carbachol. shares compounds with RGS4 inh. HEK293 M3R/RGS4 non-induced, Fluo-4 calcium, no carbachol; normalised: buffer wells 0%, carbachol wells 100%. calcium response (agonist-mode artifact), % at 10 µM. actives 22% (n = 1,900). AID 493001;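 active = duplicate-averaged calcium rise in uninduced cells above buffer wells' mean plus 5 SD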
# Hits are given with their value; 0 = inactive; - = no result shown.
SMILES,MrgX1 antagonist,MrgX1 agonist,RGS4 act,MrgX1 allo act,RGS4 inh,RGS4 block valid,M3R Ca ctr,M3R basal Ca ctr
C/C(=N/NC(=O)c1cc(C)[nH]n1)c1ccncc1,0,0,0,0,0,-,-,-
CC(=O)Nc1ccc2c(c1)nc(CCNC(=O)c1ccco1)n2C,0,0,0,0,0,0,0,0
CCN(CC)CCN(Cc1cc2cc3c(cc2[nH]c1=O)OCO3)C(=S)NCCCOC,0,0,0,0,0,-,-,-
CCOc1ccc(N(CC(=O)Nc2ccc(C)c(C)c2)S(C)(=O)=O)cc1,0,0,0,0,0,-,-,-
CCOc1ccccc1N1CCN(Cc2cn[nH]c2-c2ccc(F)cc2)CC1,0,0,0,0,6.8,44%,44%,0
CCOC(=O)/C(C#N)=C/c1cn(CCC(=O)O)nc1-c1cccc(Br)c1,0,0,0,0,0,-,0,0
Cc1ccc(C(C)C)cc1S(=O)(=O)NC1CC(C)(C)NC(C)(C)C1,0,0,0,0,0,-,-,-
CCOc1nc2cnccc2n(CC(=O)Nc2ccccc2C(=O)OC)c1=O,0,0,0,0,0,-,-,-
O=c1c(O)c(-c2ccc(O)cc2)oc2cc(O)cc(O)c12,0,0,0,0,0,-,0,0
CC(C)C(C(=O)N1CCN(C(=O)OC(C)(C)C)CC1)n1cc(-c2cn([C@@H](C)C(=O)N3CCN(C(=O)OC(C)(C)C)CC3)nn2)nn1 (stereo partly specified),-,-,0,-,0,-,-,-
CC(=O)N1CCC(=NNc2ccnc3cc(Cl)ccc23)CC1,0,0,0,0,6.9,28%,0,0
Cc1ccc(C(=O)Nc2ccc3c(c2)nc(CCNC(=O)c2ccco2)n3C)cc1,0,0,0,0,0,-,-,-
COc1ccc(CN2CC(C(=O)NCCCN3CCCCC3)CC2=O)cc1 (stereo unspecified),0,0,0,0,0,-,-,-
COc1ccccc1NC(=S)N/N=C/c1cccc(C)c1,0,0,0,0,0,-,-,-
CN(C)c1ccc(C=C2C(=O)OC(C)(C)OC2=O)cc1,0,0,0,0,0,-,-,-
CCN(CC)c1ccc(S(=O)(=O)N2CCOCC2)cc1NC(=O)CN1C(=O)NC2(CCC(C)CC2)C1=O (stereo unspecified),0,0,0,0,0,-,-,-
CCCCn1c(N)c(N(CCOC)C(=O)COC(=O)COc2c(C)cccc2C)c(=O)[nH]c1=O,0,0,0,0,0,-,-,-
CN1CCC(N(C)C(=O)/C(C#N)=C/c2ccc(OC(F)F)cc2)CC1,-,-,0,-,0,-,-,-
O=C1Cc2ccccc2C(=O)N1c1ccccc1,0,0,0,0,5.6,5.0%,0,0
Cc1ccccc1CN(C)C(=O)c1ccc2ccccc2n1,0,0,0,0,0,-,-,-
COc1cc(NS(=O)(=O)c2ccc(Nc3nc(-c4cccc([N+](=O)[O-])c4)cs3)cc2)nc(OC)n1,0,0,0,0,0,-,29.5%,0
COc1cccc2c(=O)c(C(=O)O)c[nH]c12,0,0,0,0,0,-,-,-
CCC(=O)Nc1ccc(NC(=S)NC(=O)Cc2ccccc2)cc1,0,0,0,0,0,-,-,-
CC1CN(C(=O)CSc2nnc(NC(=O)NC(C)(C)C)s2)CC(C)O1 (stereo unspecified),0,0,0,0,0,-,-,-
N#C/C(=C\c1ccc(O)cc1)C(=O)N1CCCC1,0,0,0,0,0,-,-,-
COC(=O)CCC(=O)Nc1sc(Cc2ccccc2)c(C)c1C(N)=O,0,0,0,0,0,-,-,-
O=C(O)CCCCCN1C(=O)/C(=C\c2ccc(-c3ccc(Cl)cc3)o2)SC1=S,0,0,-11,0,36,44%,0,48%
Cc1ccc(C(=O)OCC(=O)N(C)C2CCS(=O)(=O)C2)cc1S(=O)(=O)N1CCCCC1 (stereo unspecified),0,0,0,0,0,-,-,-
O=C(CSCC(=O)N1CCCCC1)Nc1nc(-c2ccc(Cl)s2)cs1,0,0,0,0,9.3,0,0,0
